Assay results from ChEMBL document CHEMBL1671684, “In vitro resistance profile of the hepatitis C virus NS3/4A protease inhibitor TMC435” (Antimicrob Agents Chemother, 2010).
pEC50, pIC50, pKi: −log10 of the molar value. Active and inactive are the calls of the source. The rule behind the calls is not given here.

Columns and labels:
[1] = system: Hepatitis C virus; test: Antiviral activity against Hepatitis C virus subtype 1a infected in human assessed as suppression of viral RNA level at 200 mg administered SID for 5 days measured after 3 days last postdose; format: functional, organism-based; settings: Hepacivirus hominis
[2] = system: Hepatitis C virus; test: Antiviral activity against Hepatitis C virus subtype 1b infected in HuH7 cells after 72 hrs by luciferase reporter gene assay; settings: genotype 1b, Huh-7, 72 h
[3] = Inhibition of Hepatitis C virus subtype 1a NS3/4A protease
[4] = Inhibition of Hepatitis C virus subtype 4a NS3/4A protease
[5] = Inhibition of Hepatitis C virus subtype 6a NS3/4A protease
[6] = system: Hepatitis C virus; test: Antiviral activity against Hepatitis C virus subtype 2a JFH1 infected in HuH7.5 cells assessed as decline in viral RNA replication at 500 nM after 14 passages by TaqMan RT-PCR; format: functional, organism-based; settings: Hepacivirus hominis
In short: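 Huh7.5 cells electroporated with JFH-1wt RNA (genotype 2a, no reporter) in Cytomix with 2 mM ATP and 5 mM glutathione, then 500,000 cells seeded. From day 3, cells passaged with inhibitor at 500 nM or vehicle. HCV RNA quantified at each passage by TaqMan real-time RT-PCR, normalised to host RPL13A RNA by comparative CT. Day-3 level set as 100%.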

[7] = system: Hepatitis C virus; test: Antiviral activity against Hepatitis C virus subtype 2a JFH1 infected in HuH7.5 cells assessed as reduction in cellular viral RNA levels normalized to RPL13A RNA levels at 500 nM after 3 days by TaqMan RT-PCR; format: functional, organism-based; settings: Hepacivirus hominis
[8] = Inhibition of Hepatitis C virus subtype 2a NS3/4A protease

With `COc1ccc2c(O[C@@H]3C[C@H]4C(=O)N[C@]5(C(=O)NS(=O)(=O)C6CC6)C[C@H]5/C=C\CCCCN(C)C(=O)[C@@H]4C3)cc(-c3nc(C(C)C)cs3)nc2c1C` [SIMEPREVIR] the inhibition [1] was “Active”, the pEC50 [2] was 8.10 and the pKi [3] was 9.40. For the same compound, the pIC50 [4] was greater than 7.89, the pIC50 [5] was greater than 7.89 and the inhibition [6] was “Active”. For the same compound, the inhibition [7] was “Active” and the pIC50 [8] was greater than 7.89.
